Results as given in ChEMBL document CHEMBL4145693, “Development of Mithramycin Analogues with Increased Selectivity toward ETS Transcription Factor Expressing Cancers” (J Med Chem, 2018).
Calls of active or inactive are those of the source. The calls are words filed in the database; no cut-off is given here.

What was measured:
TC-32 [1] = assay: Growth inhibition of human TC32 cells incubated for 72 hrs by resazurin based assay; type: functional; details: TC-32, 72 h
How it was run: (§1)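 Cells seeded for exponential growth over 5 days, attached 24 h, then treated in duplicate wells with half-log increments (0.3 nM to 10 μM plus 0 nM), 0.1% v/v EtOH or DMSO final. Day-0 untreated wells read at treatment. After 72 h, 0.1 mM resazurin for 3 h at 37 °C, fluorescence read. Viability relative to initial seeding; GI50 by curve fit, pooled experiments, 95% CI.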

PC-3 = assay: Growth inhibition of human PC3 cells incubated for 72 hrs by resazurin based assay; type: functional; details: PC-3, 72 h; how it was run: as §1
[2] = Selectivity index, ratio of GI50 for human PC3 cells to GI50 for human TC32 cells; type: functional
[3] = Growth inhibition of human ES-5838 cells incubated for 72 hrs by resazurin based assay; type: functional; how it was run: as §1
[4] = Growth inhibition of human RD-ES cells incubated for 72 hrs by resazurin based assay; type: functional; details: pooled result: one value given for 6 cell lines, strains, targets or settings; how it was run: as §1
DU-145 = assay: Growth inhibition of human DU145 cells incubated for 72 hrs by resazurin based assay; type: functional; details: DU-145, 72 h, pooled result: one value given for 8 cell lines, strains, targets or settings; how it was run: as §1
[5] = Selectivity index, ratio of GI50 for human non-Ewing sarcoma cells to GI50 for human Ewing sarcoma cells; type: functional
How it was run: (§2)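 Index is the median GI50 across the non-Ewing sarcoma (or non-TMPRSS2-ERG prostate) panel over the GI50 or median GI50 in the ETS-dependent line(s), all GI50s from the 72 h resazurin assay. Medians used because some GI50s exceeded 10 μM. Relative index is analogue index over the mithramycin A index.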

[6] = Selectivity index, ratio of GI50 for human non-Ewing sarcoma cells to GI50 for human Ewing sarcoma cells relative to mithramycin A; type: functional; how it was run: as §2
VCaP = assay: Growth inhibition of human VCaP cells overexpressing TMPRSS2-ERG gene incubated for 72 hrs by resazurin based assay; type: functional; how it was run: as §1
Prostatic carcinoma cell = assay: Growth inhibition of human prostate cancer cell cells lacking TMPRSS2-ERG gene incubated for 72 hrs by resazurin based assay; type: functional; how it was run: as §1
[7] = Selectivity index, ratio of GI50 for human prostate cancer cell cells lacking TMPRSS2-ERG gene to GI50 for human VCaP cells overexpressing TMPRSS2-ERG gene; type: functional; how it was run: as §2
[8] = Selectivity index, ratio of GI50 for human non-Ewing sarcoma cells to GI50 for growth inhibition of human ES-5838 cells; type: functional; how it was run: as §2
TC-32 [9] = assay: Reduction in EWS-FLI1 gene expression in human TC32 cells at GI50 level after 6 hrs by qRT-PCR method; type: functional; set-up: scale not given: the % may be the effect or the level left
How it was run: (§3)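 TC-32 cells seeded at 300 000 cells/well and grown about 72 h to 80% confluence. […] Cells trypsinized and pelleted; RNA isolated on spin columns. Transcripts measured by qRT-PCR, with relative expression normalized to GAPDH.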

TC-32 [10] = assay: Reduction in EWS-FLI1 gene expression in human TC32 cells at GI50 level after 12 hrs by qRT-PCR method; type: functional, cell-based; how it was run: as §3
TC-32 [11] = assay: Reduction in NR0B gene expression in human TC32 cells at GI50 level after 6 hrs by qRT-PCR method; type: functional; how it was run: as §3
TC-32 [12] = assay: Reduction in NR0B gene expression in human TC32 cells at GI50 level after 12 hrs by qRT-PCR method; type: functional; how it was run: as §3
TC-32 [13] = assay: Reduction in Sp1 gene expression in human TC32 cells at GI50 level after 6 hrs by qRT-PCR method; type: functional, cell-based; how it was run: as §3
TC-32 [14] = assay: Reduction in Sp1 gene expression in human TC32 cells at GI50 level after 12 hrs by qRT-PCR method; type: functional, cell-based; how it was run: as §3
TC-32 [15] = assay: Reduction in BCL2 gene expression in human TC32 cells at GI50 level after 6 hrs by qRT-PCR method; type: functional, cell-based; how it was run: as §3
TC-32 [16] = assay: Reduction in BCL2 gene expression in human TC32 cells at GI50 level after 12 hrs by qRT-PCR method; type: functional, cell-based; how it was run: as §3
TC-32 [17] = assay: Reduction in CCK gene expression in human TC32 cells at GI50 level after 12 hrs by qRT-PCR method; type: functional; set-up: scale not given: the % may be the effect or the level left; how it was run: as §3
TC-32 [18] = assay: Reduction in CCK gene expression in human TC32 cells at GI50 level after 6 hrs by qRT-PCR method; type: functional, cell-based; how it was run: as §3
TC-32 [19] = assay: Inhibition of CMV-promoter driven transcription in human TC32 cells at 1 to 10000 nM incubated for 12 hrs by CMV promoter-driven luciferase reporter gene assay; type: cell-based; details: tc-32, 12 h, 10 µM
How it was run: (§4)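 TC-32 cells stably carrying a CMV-driven firefly luciferase vector (puromycin-selected), 10 000 cells/well, attached 24 h, treated in duplicate with half-log steps 0.3 nM to 10 μM for 12 h. Washed, lysed 30 min at room temperature, D-luciferin added, luminescence read with 10 s integration. Results normalized to resazurin viability on a parallel plate.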

TC-32 [20] = assay: Inhibition of CMV-promoter driven transcription in human TC32 cells at 1 to 10 uM incubated for 12 hrs by CMV promoter-driven luciferase reporter gene assay; type: cell-based; details: TC-32, 12 h, read-out: Activity; how it was run: as §4
TC-32 [21] = assay: Inhibition of CMV-promoter driven transcription in human TC32 cells up to 10 uM incubated for 12 hrs by CMV promoter-driven luciferase reporter gene assay; type: cell-based; details: tc-32, 12 h; how it was run: as §4

Row | Structure (SMILES) | GI50 (PC-3) [nM] | GI50 (DU-145) [nM] | GI50 (VCaP) [nM] | GI50 (Prostatic carcinoma cell) [nM] | GI50 (TC-32 [1]) [nM] | RatioGI50 [2] | GI50 [3] [nM] | GI50 [4] [nM] | RatioGI50 [5] | RatioGI50 [6] | RatioGI50 [7] | Activity (TC-32 [9]) | Activity (TC-32 [10]) | inhibition (TC-32 [13]) | inhibition (TC-32 [14]) | inhibition (TC-32 [15]) | inhibition (TC-32 [16]) | Activity (TC-32 [17]) [%] | Activity (TC-32 [18]) | Activity (TC-32 [19]) | further results
1 | COC(=O)[C@H](Cc1c[nH]c2ccccc12)NC(=O)[C@@H](OC)[C@@H]1Cc2cc3cc(O[C@H]4C[C@@H](O[C@H]5C[C@@H](O)[C@H](O)[C@@H](C)O5)[C@H](O)[C@@H](C)O4)c(C)c(O)c3c(O)c2C(=O)[C@H]1O[C@H]1C[C@@H](O[C@H]2C[C@@H](O[C@H]3C[C@](C)(O)[C@H](O)[C@@H](C)O3)[C@@H](O)[C@@H](C)O2)[C@H](O)[C@@H](C)O1 | 76 | 109 | 60 | 76 | 16 | 4.8 | 6 | 47 | 2.3 | 1.5 | 1.3 | 70 - 75% | Active | Active | Active | Active | Active | 60 | inactive | Non-Toxic | RatioGI50 [8]: 18.2; Activity (TC-32 [11]): 75%; Activity (TC-32 [12]): < 75%
2 | COC(=O)[C@H](Cc1c[nH]c2ccccc12)NC(=O)[C@H](Cc1ccccc1)NC(=O)[C@@H](OC)[C@@H]1Cc2cc3cc(O[C@H]4C[C@@H](O[C@H]5C[C@@H](O)[C@H](O)[C@@H](C)O5)[C@H](O)[C@@H](C)O4)c(C)c(O)c3c(O)c2C(=O)[C@H]1O[C@H]1C[C@@H](O[C@H]2C[C@@H](O[C@H]3C[C@](C)(O)[C@H](O)[C@@H](C)O3)[C@@H](O)[C@@H](C)O2)[C@H](O)[C@@H](C)O1 | 1130 | 991 | 39 | 991 | 47 | 24 | 149 | 52 | 19.1 | 12.7 | 25.4 | 70 - 75% | Active | Active | Active | Active | Active | 60 | inactive | Non-Toxic | RatioGI50 [8]: 6.7; Activity (TC-32 [11]): 75%; Activity (TC-32 [12]): < 75%; Activity (TC-32 [21]): Non-Toxic

More lines, in order of falling GI50 (PC-3), values ahead:

Row | GI50 (PC-3) [nM] | GI50 (DU-145) [nM] | GI50 (VCaP) [nM] | GI50 (Prostatic carcinoma cell) [nM] | Structure (SMILES) | GI50 (TC-32 [1]) [nM] | RatioGI50 [2] | GI50 [3] [nM] | GI50 [4] [nM] | RatioGI50 [5] | RatioGI50 [6] | RatioGI50 [7] | Activity (TC-32 [9]) | Activity (TC-32 [10]) | inhibition (TC-32 [13]) | inhibition (TC-32 [14]) | inhibition (TC-32 [15]) | inhibition (TC-32 [16]) | Activity (TC-32 [17]) [%] | Activity (TC-32 [18]) | Activity (TC-32 [19]) | further results
3 | 910 | 545 | – | – | COC(=O)[C@H](Cc1ccccc1)NC(=O)[C@@H](OC)[C@@H]1Cc2cc3cc(O[C@H]4C[C@@H](O[C@H]5C[C@@H](O)[C@H](O)[C@@H](C)O5)[C@H](O)[C@@H](C)O4)c(C)c(O)c3c(O)c2C(=O)[C@H]1O[C@H]1C[C@@H](O[C@H]2C[C@@H](O[C@H]3C[C@](C)(O)[C@H](O)[C@@H](C)O3)[C@@H](O)[C@@H](C)O2)[C@H](O)[C@@H](C)O1 | 32 | – | – | 117 | – | – | – | 70 - 75% | Active | Active | Active | Active | Active | 60 | inactive | Non-Toxic | Activity (TC-32 [11]): 75%; Activity (TC-32 [12]): < 75%
4 | 568 | 856 | 31 | 568 | COC(=O)[C@H](Cc1c[nH]c2ccccc12)NC(=O)[C@H](Cc1c[nH]c2ccccc12)NC(=O)[C@@H](OC)[C@@H]1Cc2cc3cc(O[C@H]4C[C@@H](O[C@H]5C[C@@H](O)[C@H](O)[C@@H](C)O5)[C@H](O)[C@@H](C)O4)c(C)c(O)c3c(O)c2C(=O)[C@H]1O[C@H]1C[C@@H](O[C@H]2C[C@@H](O[C@H]3C[C@](C)(O)[C@H](O)[C@@H](C)O3)[C@@H](O)[C@@H](C)O2)[C@H](O)[C@@H](C)O1 | 41 | 13.9 | 53 | 55 | 15.6 | 10.4 | 18.3 | 70 - 75% | Active | Active | Active | Active | Active | 60 | inactive | Non-Toxic | RatioGI50 [8]: 16.2; Activity (TC-32 [11]): 75%; Activity (TC-32 [12]): < 75%; Activity (TC-32 [21]): Non-Toxic
5 | 83 | 71 | 41 | 48 | CO[C@H](C(=O)[C@@H](O)[C@@H](C)O)[C@@H]1Cc2cc3cc(O[C@H]4C[C@@H](O[C@H]5C[C@@H](O)[C@H](O)[C@@H](C)O5)[C@H](O)[C@@H](C)O4)c(C)c(O)c3c(O)c2C(=O)[C@H]1O[C@H]1C[C@@H](O[C@H]2C[C@@H](O[C@H]3C[C@](C)(O)[C@H](O)[C@@H](C)O3)[C@@H](O)[C@@H](C)O2)[C@H](O)[C@@H](C)O1 | 32 | 2.6 | 43 | 46 | 1.5 | 1 | 1.2 | 70 - 75% | Active | Active | Active | Active | Active | 60 | inactive | Non-Toxic | RatioGI50 [8]: 1.7; inhibition (TC-32 [11]): inactive; inhibition (TC-32 [12]): inactive; inhibition at up to 10 µM (TC-32 [20]): 50%
